Active and inactive are the calls of the source.
Columns and labels:
[1] = system: K562; experiment: Effect on LOC85389 gene expression in human K562 cells assessed as change in mRNA transcript expression at 10 nM after 48 hrs by DNA microarray analysis relative to control; assay type: functional
In short: (§1)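 K562 CML cells (b3a2 Bcr-Abl) in standard ATCC-recommended culture, exposed once to 10 nM conjugate and harvested at 48 h. Untreated controls were also collected at 48 h. Transcripts were profiled on Human Gene 1.0 ST whole-genome oligonucleotide arrays, and each treated level was expressed relative to the untreated control, with a cutoff of at least twofold change.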

[2] = system: K562; experiment: Downregulation of histone H4C mRNA expression in human K562 cells at 125 nM after 48 hrs by real-time PCR analysis; assay type: functional, cell-based
In short: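 K562 cells were treated for 48 h, and H4c and H4e mRNA were measured by one-step real-time RT-PCR. Reverse transcription ran at 50 °C for 10 min, then hot-start activation at 95 °C for 15 min. Cycling was 45 cycles of 95 °C 15 s, 55 °C 30 s and 72 °C 30 s. Levels were normalized to GAPDH mRNA; error bars are SD.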

[3] = system: K562; experiment: Effect on SLC7A8 gene expression in human K562 cells assessed as change in mRNA transcript expression at 10 nM after 48 hrs by DNA microarray analysis relative to control; assay type: functional; in short: as §1
[4] = system: K562; experiment: Effect on JUN gene expression in human K562 cells assessed as change in mRNA transcript expression at 10 nM after 48 hrs by DNA microarray analysis relative to control; assay type: functional; in short: as §1
[5] = system: K562; experiment: Effect on HIST2H2AA gene expression in human K562 cells assessed as change in mRNA transcript expression at 10 nM after 48 hrs by DNA microarray analysis relative to control; assay type: functional; in short: as §1
[6] = system: K562; experiment: Effect on HIST1H2B gene expression in human K562 cells assessed as change in mRNA transcript expression at 10 nM after 48 hrs by DNA microarray analysis relative to control; assay type: functional
In short: (§2)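 Transcripts were profiled on Affymetrix GeneChip Human Gene 1.0 ST arrays in K562 cells treated at 10 nM. Treated cells were collected at 6, 12, 24 and 48 h; untreated controls were collected at 48 h. Transcripts changed at least twofold versus control were scored.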

[7] = system: K562; experiment: Effect on HIST2H2AB gene expression in human K562 cells assessed as change in mRNA transcript expression at 10 nM after 48 hrs by DNA microarray analysis relative to control; assay type: functional; in short: as §1
[8] = system: K562; experiment: Cell cycle arrest in human K562 cells assessed as increase in accumulation at S phase at 125 to 250 nM after 48 hrs propidium iodide staining-based FACS analysis; assay type: functional
In short: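 K562 cells, from ATCC and kept under ATCC-recommended conditions, were treated for 48 h and pelleted at 200g for 5 min. They were resuspended in PBS, fixed with prechilled 70% ethanol and stained with propidium iodide at 50 µg/mL. DNA content was read by flow cytometry to assign the G0–G1, S and G2–M fractions; sub-2C DNA content was taken as apoptosis.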

[9] = system: K562; experiment: Effect on MYL4 gene expression in human K562 cells assessed as change in mRNA transcript expression at 10 nM after 48 hrs by DNA microarray analysis relative to control; assay type: functional; in short: as §1
[10] = system: K562; experiment: Effect on BBS9 gene expression in human K562 cells assessed as change in mRNA transcript expression at 10 nM after 48 hrs by DNA microarray analysis relative to control; assay type: functional; in short: as §2
[11] = system: K562; experiment: Effect on IMMP2L gene expression in human K562 cells assessed as change in mRNA transcript expression at 10 nM after 48 hrs by DNA microarray analysis relative to control; assay type: functional; in short: as §1
[12] = system: K562; experiment: Effect on EGR1 gene expression in human K562 cells assessed as change in mRNA transcript expression at 10 nM after 48 hrs by DNA microarray analysis relative to control; assay type: functional; in short: as §2
[13] = system: K562; experiment: Effect on HIST2H2A gene expression in human K562 cells assessed as change in mRNA transcript expression at 10 nM after 48 hrs by DNA microarray analysis relative to control; assay type: functional; in short: as §1
[14] = system: K562; experiment: Effect on HIST1H1D gene expression in human K562 cells assessed as change in mRNA transcript expression at 10 nM after 48 hrs by DNA microarray analysis relative to control; assay type: functional; in short: as §2
[15] = system: K562; experiment: Effect on HIST1H4H gene expression in human K562 cells assessed as down-regulation of mRNA transcript expression at 10 nM after 48 hrs by DNA microarray analysis relative to control; assay type: functional; in short: as §1
[16] = system: K562; experiment: Effect on GPR56 gene expression in human K562 cells assessed as change in mRNA transcript expression at 10 nM after 48 hrs by DNA microarray analysis relative to control; assay type: functional; in short: as §2
[17] = system: K562; experiment: Effect on TRIB3 gene expression in human K562 cells assessed as change in mRNA transcript expression at 10 nM after 48 hrs by DNA microarray analysis relative to control; assay type: functional
In short: (§3)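 K562 CML cells (b3a2 Bcr-Abl) kept under standard culture conditions were exposed to 10 nM conjugate and harvested at 6, 12, 24 and 48 h. Untreated controls were harvested at 48 h. Whole-transcript oligonucleotide microarray profiling was done, and changes of at least twofold versus control were scored.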

[18] = system: K562; experiment: Effect on HIST1H4D gene expression in human K562 cells assessed as down-regulation of mRNA transcript expression at 10 nM after 48 hrs by DNA microarray analysis relative to control; assay type: functional; in short: as §2
[19] = system: K562; experiment: Induction of apoptosis in human K562 cells assessed as viable cells at 250 nM after 48 hrs by annexin-V FITC and propidium iodide staining-based FACS analysis; assay type: functional; settings: K562, 48 h, read-out: Activity
In short: (§4)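 Treated K562 cells […] stained with Annexin V-FITC/propidium iodide. Apoptosis was scored by two-dimensional flow cytometry at a core FACS facility.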

[20] = system: K562; experiment: Effect on ATP1B2 gene expression in human K562 cells assessed as change in mRNA transcript expression at 10 nM after 48 hrs by DNA microarray analysis relative to control; assay type: functional; in short: as §2
[21] = system: K562; experiment: Effect on HIST1H3F gene expression in human K562 cells assessed as change in mRNA transcript expression at 10 nM after 48 hrs by DNA microarray analysis relative to control; assay type: functional; in short: as §2
[22] = system: K562; experiment: Effect on TOMM22 gene expression in human K562 cells assessed as change in mRNA transcript expression at 10 nM after 48 hrs by DNA microarray analysis relative to control; assay type: functional; in short: as §3
[23] = system: K562; experiment: Effect on LGALS3BP gene expression in human K562 cells assessed as change in mRNA transcript expression at 10 nM after 48 hrs by DNA microarray analysis relative to control; assay type: functional; in short: as §1
[24] = system: K562; experiment: Effect on LOC85391 gene expression in human K562 cells assessed as change in mRNA transcript expression at 10 nM after 48 hrs by DNA microarray analysis relative to control; assay type: functional; in short: as §1
[25] = system: K562; experiment: Induction of apoptosis in human K562 cells assessed as late apoptotic cells at 250 nM after 48 hrs by annexin-V FITC and propidium iodide staining-based FACS analysis; assay type: functional; in short: as §4
[26] = system: K562; experiment: Effect on FER gene expression in human K562 cells assessed as change in mRNA transcript expression at 10 nM after 48 hrs by DNA microarray analysis relative to control; assay type: functional; in short: as §2

## CC(=O)Nc1cn(C)c(C(=O)Nc2cn(C)c(C(=O)NCCC(=O)Nc3cn(C)c(C(=O)NCCCC(=O)Nc4cc(C(=O)Nc5cn(C)c(C(=O)Nc6ccc7[nH]c(C(=O)N8CC(CCl)c9c8cc(O)c8ccccc98)cc7c6)n5)n(C)c4)n3)n2)n1 (stereo unspecified)
[1]
  fold change (FC): >=2
[2]
  Activity: Active
[3]
  fold change (FC): >=2
[4]
  fold change (FC): >=2
[5]
  fold change (FC): >=2
[6]
  fold change (FC): >=2
[7]
  fold change (FC): >=2
[8]
  Activity: Active
[9]
  fold change (FC): >=2
[10]
  fold change (FC): >=2
[11]
  fold change (FC): >=2
[12]
  fold change (FC): >=2
[13]
  fold change (FC): >=2
[14]
  fold change (FC): >=2
[15]
  fold change (FC): 2.11
[16]
  fold change (FC): >=2
[17]
  fold change (FC): >=2
[18]
  fold change (FC): 2.43
[19]
  viability at 0.25 µM: 71.8%
[20]
  fold change (FC): >=2
[21]
  fold change (FC): >=2
[22]
  fold change (FC): >=2
[23]
  fold change (FC): >=2
[24]
  fold change (FC): >=2
[25]
  Activity: 8.53%
[26]
  fold change (FC): >=2

Reference: ChEMBL document CHEMBL1157704, “Potent activity against K562 cells by polyamide-seco-CBI conjugates targeting histone H4 genes” (Bioorg Med Chem, 2010)
